Among the data in ChEMBL document CHEMBL1142852, “A series of 5-(5,6)-dihydrouracil substituted 8-hydroxy-[1,6]naphthyridine-7-carboxylic acid 4-fluorobenzylamide inhibitors of HIV-1 integrase and viral replication in cells” (Bioorg Med Chem Lett, 2005) are IC95, IC50 and Activity values, retold here.

Series [1] has as its system Human immunodeficiency virus. As to the kind of experiment: Antiviral activity in presence of 10% FBS against HIV-1 replication in cells. In kind it is functional, Human immunodeficiency virus 1. The following applies: read-out: CIC95.
The target of series [2] is Human immunodeficiency virus type 1 integrase (Human immunodeficiency virus 1, UniProt Q7ZJM1). Description: Inhibition of strand transfer for HIV-1 integrase.
Human immunodeficiency virus type 1 integrase, sequence (Q7ZJM1 whole entry): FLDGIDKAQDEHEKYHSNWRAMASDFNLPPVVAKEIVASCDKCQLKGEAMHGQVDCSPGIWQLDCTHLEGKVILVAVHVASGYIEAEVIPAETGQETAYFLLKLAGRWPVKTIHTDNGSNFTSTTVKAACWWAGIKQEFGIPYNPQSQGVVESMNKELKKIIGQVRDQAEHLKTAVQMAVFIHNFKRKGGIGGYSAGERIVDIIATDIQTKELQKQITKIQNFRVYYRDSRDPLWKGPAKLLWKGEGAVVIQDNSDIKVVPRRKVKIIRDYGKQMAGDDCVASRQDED
A short description of series [3]: Human plasma albumin binding in pH 7.4 at RT. It counts as ADME, cell-free. In a few lines: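 Binding to human plasma protein, mainly albumin, was measured by analytical HPLC with UV detection. The assay ran in pH 7.4 buffer at room temperature, and the result was reported as percent protein bound.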
For series [4], the system named is Human immunodeficiency virus. As to the kind of experiment: Antiviral activity in presence of 50% NHS against HIV-1 replication in cells. In kind it is functional, Human immunodeficiency virus 1. The following applies: read-out: CIC95.

Broadly, the IC50 is the concentration that gives 50% inhibition. Read a low IC50 as greater potency in that assay. As for `CN1C(=O)CC(c2nc(C(=O)NCc3ccc(F)cc3)c(O)c3ncccc23)N(C)C1=O` (racemic), the IC95 came out at 18.6 nM in series [1] and 60.7 nM in series [4]. Further, half-maximal inhibition in series [2] (IC50) was put at 8.7 nM. Moreover, the Activity in series [3] is reported as 94.3%.

Consider `CN1C(=O)CC(c2nc(C(=O)NCc3ccc(F)cc3)c(O)c3ncccc23)N(C)C1=O` (single isomer, unassigned; (+)), for which the IC95 in series [1] amounted to 41.7 nM; in series [4] it was 166.7 nM. This compound also came in with a concentration for half-maximal inhibition (IC50) in series [2] of 11.3 nM. In series [3], this compound had an Activity of 96%.

Turning to `CN1C(=O)NC(=O)CC1c1nc(C(=O)NCc2ccc(F)cc2)c(O)c2ncccc12` (racemic), the IC95 in series [1] (Human immunodeficiency virus 1) and in series [4] (Human immunodeficiency virus 1) was 15.6 nM each time. The same compound displayed an IC50 in series [2] of 12.5 nM.

As for `O=C1CC(c2nc(C(=O)NCc3ccc(F)cc3)c(O)c3ncccc23)NC(=O)N1` (single isomer, unassigned; (+)), the IC95 in series [1] and in series [4] was 93.8 nM each time. Moreover, in series [2], half-maximal inhibition (IC50) required 11 nM.

Turning to `CN1C(=O)CC(c2nc(C(=O)NCc3ccc(F)cc3)c(O)c3ncccc23)NC1=O` (racemic), the IC95 in series [1] (Human immunodeficiency virus 1) came out at 31.3 nM; in series [4] (Human immunodeficiency virus 1), 62.5 nM. The same compound had an IC50 in series [2] of 12.8 nM.

With `O=C1CC(c2nc(C(=O)NCc3ccc(F)cc3)c(O)c3ncccc23)NC(=O)N1` (single isomer, unassigned; (-)), the IC95 in series [1] and in series [4] was 125 nM each time. This compound also gave an IC50 in series [2] of 13.3 nM.

`CN1C(=O)CC(c2nc(C(=O)NCc3ccc(F)cc3)c(O)c3ncccc23)N(C)C1=O` (single isomer, unassigned; (-)): the figures for the IC95 in series [1] and in series [4] were 20.1 nM and 40.2 nM, respectively. The compound further came in with an IC50 in series [2] of 35 nM. Besides, in series [3], the Activity is recorded as 95%.

Turning to `O=C(NCc1ccc(F)cc1)c1ncc2cccnc2c1O`, the IC95 stood at 1250 nM in series [1] (Human immunodeficiency virus 1) and 5000 nM in series [4] (Human immunodeficiency virus 1). Besides, 32.8 nM corresponded to half-maximal inhibition in series [2] (IC50). In series [3], this compound gave an Activity of 99.2%.

For `O=C1CC(c2nc(C(=O)NCc3ccc(F)cc3)c(O)c3ncccc23)NC(=O)N1` (racemic), the IC95 in series [1] is 53.7 nM; in series [4] it was 55.7 nM. For the same compound, in series [2], half-maximal inhibition (IC50) required 10 nM. The same compound gave an Activity in series [3] of 92.1%.

For `CN1C(=O)CC(c2nc(C(=O)NCc3ccc(F)cc3)c(O)c3ncccc23)N(C)C1=O` (stereo in doubt; 14), the IC95 in series [1] stood at 250 nM; in series [4], 1000 nM. Moreover, in series [2], inhibition was half-maximal at 27.5 nM (IC50). This compound also registered an Activity in series [3] of 97.8%.
